Bioassay records as filed in PubChem BioAssay.
This is a sample that favours compounds with a hit; in the whole collection about 2.3% have one here.
HNF4A DNA FP: change in binding of human HNF4 alpha to DNA | AID 1224865 | activity change, % at 10 µM | HNF4a-FITC DNA binding, fluorescence polarization, 1 h | 360,000 tested, 0.3% active; in the data active = activity change above about 30%, passing the limit was not always enough
TPT1 inhibitor: inhibitors of Candida albicans tRNA 2'-phosphotransferase TPT1 | recombinant caTPT1, FP RNA substrate dephosphorylation | inhibition, % at 5 µM | 300,000 tested, 0.81% active | AID 1962;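 active = inhibition above the mean of all tested compounds plus 3 SD, set per screening campaign, cut at about 24% in these data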
CRFR2-BP ag: CRF-BP/CRF-R2 complex agonism. HEK293 CRF-R2/CRF-BP, calcium dye fluorescence (FLIPR); percent of saturating CRF peptide response. activation, % at 13.2 µM. 350,000 tested, 0.46% active. AID 588473;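 active = activation of at least 50%, plus an integration ratio under a set limit after plate pattern correction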
Rpn11 block: Rpn11 (human) deubiquitinase inhibition; O00487; human 26S proteasome, Ub4-pepOG fluorescence polarization; 20S core pre-blocked with epoxomicin; calls only at 20 µM; 360,000 tested, 0.59% active; AID 588493;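 active = inhibition at 20 µM, scaled to each plate's controls, above about 33%, limit read from the data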
Target sequence (O00487 whole entry, looked up): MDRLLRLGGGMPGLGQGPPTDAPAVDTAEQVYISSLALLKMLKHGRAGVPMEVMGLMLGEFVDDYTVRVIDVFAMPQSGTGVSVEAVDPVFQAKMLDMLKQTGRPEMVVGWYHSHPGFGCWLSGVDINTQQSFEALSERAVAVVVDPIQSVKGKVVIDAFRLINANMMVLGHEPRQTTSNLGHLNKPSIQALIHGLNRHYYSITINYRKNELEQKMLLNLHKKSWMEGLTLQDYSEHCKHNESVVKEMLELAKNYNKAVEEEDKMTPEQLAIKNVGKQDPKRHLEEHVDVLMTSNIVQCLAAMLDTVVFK
CRFBP-R2 block: blocks CRF-induced signaling of the CRF-BP/CRF-R2 complex; HEK293 CRF-R2/CRF-BP, CRF-induced calcium fluorescence; inhibition, % at 11.8 µM; 350,000 tested, 0.59% active; AID 588475;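 active = inhibition of the ligand-induced calcium signal above about 50% at the single tested concentration, limit read from the data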
CSN deneddyl inh: blocks human CSN-mediated cullin deneddylation; inhibition, % at 12.5 µM; 360,000 tested, 0.38% active; Q92905; AID 651999; Purified CSN, SCF-Nedd8-OG deneddylation, fluorescence polarization;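 active = pattern-corrected inhibition above about 35%, with an unprinted fluorescence ratio check between 0.5 and 1.5, limit read from the data, passing the limit was not always enough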
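Schedule: reaction 90 min, room temperature / Assay system: HEK293T-derived human Csn5 enzyme / Input: Csn5 at 0.24 nM final / Measure: inhibition of Csn5 cleavage, % / Control set: substrate-only high control, full reaction low control / Technique: fluorescence polarization of the substrate / Buffer or medium: Tris/NaCl/DTT buffer, pH 7.5 / Reagent: SCFSkp2-Nedd8OG substrate at 10 nM final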
Large screens that a line does not name were inactive.

C[n+]1c2cc(N)ccc2cc2ccc(N)cc21	CRFR2-BP ag 224.6 (no result: TPT1 inhibitor)
CCCCNc1nc2ccccc2n1CC(=O)N1CCc2ccccc2C1	none
CCCn1c(=O)c(C(=O)NNC(=O)c2ccccc2[N+](=O)[O-])c(O)c2ccccc21	none (no result: CRFR2-BP ag, CRFBP-R2 block)
O=c1/c(=C/c2ccccn2)sc2n1CN(c1ccccc1)CN=2	none
Fc1cccc(Cc2c(-c3ccco3)nc3ccc(Cl)cn23)c1	none (no result: TPT1 inhibitor, CRFR2-BP ag, CRFBP-R2 block)
O=C(NCc1ccco1)c1cccc2c1C(=O)c1ccc(N3CCC(N4CCCCC4)CC3)cc1S2(=O)=O	CSN deneddyl inh 39 (not shown: TPT1 inhibitor, Rpn11 block)
CCC(CC)C1=NN2C(=N)/C(=C\c3cc(C)n(-c4cccc(C)c4)c3C)C(=O)N=C2S1	CRFR2-BP ag 87
O=C1/C(=C/C=C/c2ccccc2)Oc2c1ccc(O)c2CN1CCN(CCO)CC1	none
CCOc1cccc2cc(-c3nnc(NCc4ccc5c(c4)OCO5)s3)c(=O)oc12	HNF4A DNA FP 52.1, CSN deneddyl inh 45.6
COc1ccc(OC)c(C2=Nn3c(nnc3-c3ccco3)SC2)c1	none
CN(C)c1ccc(C(=O)NNC(=O)c2ccc(Cl)cc2)cc1	CRFBP-R2 block 68
O=C(NC1CC1)c1cccc2c1C(=O)c1ccc(N3CCC(Cc4ccccc4)CC3)cc1S2(=O)=O	CRFR2-BP ag 83 (no result: TPT1 inhibitor)
CC(C)Oc1ccc(C(CC(=O)O)NC(=O)c2cccs2)cc1 (stereo not given)	none
COCC(C)NC(=S)Nc1ccccc1[N+](=O)[O-] (stereo not given)	none
CCOC(=O)N1CCC(NC(=O)c2cc(-c3ccc(F)cc3)[nH]c2C)CC1	none
COc1ccc(NC(=O)CCN2CCCCCC2)cc1	CRFBP-R2 block 80.2
CC(=NNC(=S)N1CCN(c2ccccn2)CC1)c1ccccn1	Rpn11 block active (no result: TPT1 inhibitor)
Cc1cc(F)ccc1S(=O)(=O)NCC1CC2CCC1C2 (stereo not given)	CRFR2-BP ag 87.5
Cc1ccc(-c2cc(NC(=O)CSc3n[nH]c(N)n3)n(-c3ccccc3)n2)cc1	none
CCOc1ccc(-n2c(SCC(=O)N3CCc4ccccc43)nnc2-c2c[nH]c3ccccc23)cc1	HNF4A DNA FP 38, CSN deneddyl inh 141
CCNc1c([N+](=O)[O-])ncn1C	none
CCOc1ccc(NC(=O)CCC(=O)NNC(=O)COc2ccccc2C)cc1	none
CC1(C)CC(=O)C2=C(C1)OC(=O)CC2c1cccs1 (stereo not given)	none
COCCn1c(-c2ccsc2)nc2c1c(=O)[nH]c(=O)n2CC(C)C	CRFBP-R2 block 51.2
CCOC(=O)c1c(NC(=O)COC(=O)Cn2c(C)nc3ccccc32)sc2c1CCCC2	CSN deneddyl inh 43.0
C=CCC[C@@H](Cc1ccc(F)cc1)C(=O)OC[C@H](Cc1c[nH]c2ccccc12)NC(=O)[C@@H](CC=C)CC(=O)NCCO	CRFR2-BP ag 58.1 (no result: TPT1 inhibitor)
Nc1cc2c3c(cccc3c1)C(=O)N(CCN1CCCC1)C2=O	CRFR2-BP ag 66
CCO[C@H]1OC(C(=O)NCc2ccccc2)=C[C@@H](c2ccc(Br)cc2)[C@@H]1CCCO	none
COC(=O)[C@H](C)NC(=O)Nc1ccccc1C(F)(F)F	none
CCOC(=O)C1(CC2CCCCO2)CCN(Cc2nccn2-c2ccc(OC)cc2)CC1 (stereo not given)	CRFBP-R2 block 52.3
COC(CNc1ncnc2c1cnn2C)OC	CRFBP-R2 block 53.4
COc1cccc(CNC(=O)CN(c2cc(C)cc(C)c2)S(=O)(=O)c2c(C)noc2C)c1	none
CC1(C)Cc2ccccc2C2CC(O)C(=O)N21 (stereo not given)	HNF4A DNA FP 35.4
CCOC(=O)CSc1nnc(CSc2nc3sc4c(c3c(=O)[nH]2)CCCC4)n1-c1ccccc1	HNF4A DNA FP 34
CCOC(=O)C1=C(C)N=c2s/c(=C/c3cccc([N+](=O)[O-])c3O)c(=O)n2C1c1ccc(OC)cc1OC (stereo not given)	CRFBP-R2 block 59
Cc1cccc(C(=O)NC(=S)NNC(=O)COc2c(C)cccc2C)c1	CRFR2-BP ag 166.5
